Experimental data as given in ChEMBL document CHEMBL4513216, “Probing the Open Global Health Chemical Diversity Library for Multistage-Active Starting Points for Next-Generation Antimalarials” (ACS Infect Dis, 2020).

Assay: Toxicity liver stage against HepG2, at 10uM
Assay type: cell-based
Design: test concentration 10 uM, cell line HepG2-A16-CD81EGFP
Conditions: human, HepG2-A16-CD81EGFP cells; read-out: INHIBITION
Procedure, shortened: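 Uninfected HepG2-A16-CD81EGFP cells, 3 × 10^3 per well, 1536-well, plated on prespotted compound at 10 μM final, parasite-free screening media added to match infected plates; puromycin 10 μM positive, DMSO 0.5% negative; run in parallel with 48 h PbLuc assay at 37 °C, 5% CO2; viability by CellTiter-Glo luminescence, normalized to controls.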

| Compound | cytotoxicity at 10 µM [%] |
| --- | --- |
| CCS(=O)(=O)c1ccc2oc([C@H]3CCN(Cc4ccccn4)C3)nc2c1 | -0.125 |
| O=C(Nc1ccccc1)[C@H]1CN2CC[C@H]1C[C@@H]2Cn1cc(CCO)nn1 | -0.843 |
| O=C([C@@H]1Cc2[nH]cnc2CN1CC1CC1)N1CCCC1 | 2.5 |
| O=C(c1cccnc1Oc1ccc(Cl)cc1)N1CC[C@@H](O)C1 | -3.36 |
| CCOc1ccc(NC(=O)C2OC(c3cccs3)=NN2C(C)=O)cc1 (stereo not given) | 4.77 |
| O=C1CC(c2ccccc2)c2c(c(C(=O)O)cn2-c2ccccc2)N1 (stereo not given) | -0.0616 |
| CN(C)S(=O)(=O)N1CCN(C(=O)c2cc(-c3ccc(Br)s3)n[nH]2)CC1 | -2.66 |
| CN(C)C(=O)N1Cc2ccccc2C2(CCN(C3CCOCC3)CC2)C1 | 7.21 |
| CC(C)CNC(=O)N1C[C@H]2CCN[C@H]2C1 | 7.12 |
| C[C@@H]1CN(C(=O)c2ccccc2F)C[C@]12CCN(CCN(C)C)C2=O | 3 |
| CCc1cnc(N2CCC3(CC2)CCN(c2cnn(C)c2)C3=O)nc1 | -2.2 |
| CNC(=O)C1CCC2(CCN(c3ncc(C)cn3)CC2)CO1 (stereo not given) | -4.66 |
| CN(C)C(=O)CN1CCC2(CCCN(c3ncc(F)cn3)C2)C1=O (stereo not given) | 9.51 |
| CC(C)CNc1nc(C(=O)/N=c2\[nH]nc(C(C)(C)C)s2)cs1 | 9.6 |
| CC(C)CC(=O)N1CCCn2cnc(CN3CCCC3=O)c2C1 | -6.42 |
| CCn1ccc(-c2cc(C(=O)O)n3nc(C(F)(F)F)c(Br)c3n2)n1 | -1.47 |
| CC(C)C(=O)NCCc1cc2nc(-c3ccncc3)ccn2n1 | 4.94 |
| O=C(CCCc1ccccn1)Nc1cccc(N2CCCNC2=O)c1 | 1.94 |
| CNS(=O)(=O)c1cccc(CNCc2ccsc2)c1 | -2.54 |
| Cc1nn(C)c(Cl)c1C1CCCN1c1ncnc2c1CCC2 (stereo not given) | 19.1 |
| CCCn1cc(NC(=O)Nc2ccc(F)c(C(=O)NC)c2)cn1 | 6.98 |
| CCOc1ccccc1C(=O)NCc1nncn1C1CC1 | 3.3 |

| Compound | cytotoxicity at 10 µM [%] |
| --- | --- |
| COc1cc(CNC(=O)c2cc(Cl)ccc2F)ccn1 | -2.69 |
| CC(NC(=O)NC1CC1)c1nc(-c2ccccc2)cs1 (stereo not given) | -5.83 |
| CCOCCN1CCN(CCOC)CC1C (stereo not given) | -4.2 |
| OC(CNCCn1cccn1)COc1cccc(C(F)(F)F)c1 (stereo not given) | -19.7 |
| O=C(NC1CCC(O)CC1)c1cnc2c(cnn2C2CCCC2)c1 (stereo not given) | -3.79 |
| COc1ccc(CNCC2CN(C3CC3)CCO2)cc1F (stereo not given) | -12.4 |
| Cc1ccc(C)c(S(=O)(=O)CCN2CCCC2Cn2cncn2)c1 (stereo not given) | -8.5 |
| Cc1nc(CN(C)Cc2cc3c(cc2OC(F)F)OCO3)oc1C | 2.22 |
| CC(=O)NCCNC(=O)NCCCc1cccc(F)c1 | 10.5 |
| O=C(CCCOc1ccccc1F)Nc1cc[nH]n1 | -11 |
| CC(NC(=O)C(C)(C)C#N)c1ccc(OCC2CC2)c(F)c1 (stereo not given) | 2.31 |
| Cc1ccc(S(N)(=O)=O)cc1C(=O)NCC1Cc2ccccc2O1 (stereo not given) | 3.04 |
| Cc1cccc(N(C)Cc2nc3c(cnn3C)c(=O)[nH]2)c1C | -9.23 |
| CCN(Cc1nc2c(cnn2C)c(=O)[nH]1)c1cc(C)ccc1C | -11.3 |
| CCc1cnc(CN2CCC(O)(c3cc(OC)cc(OC)c3)CC2)o1 | -0.276 |
| CN(Cc1ccc(Br)s1)Cn1nc(-c2ccccc2)oc1=O | 4.86 |
| CN(C(=O)CNc1ccc(C#N)cc1)C1CCN(c2ccccn2)CC1 | 18.7 |
| O=C(O)CSc1nc(-c2ccc3c(c2)CCC3)n[nH]1 | 1.88 |
| CC(C)c1nc2n(n1)CC(NCCc1cccs1)CC2 (stereo not given) | -5.71 |
| CNS(=O)(=O)c1cccc(CNC(=O)c2cnn(C)c2C)c1 | 0.857 |
| CCCC(C#N)NC(=O)Cc1csc(CC)n1 (stereo not given) | -2.08 |
| CC(C)CCN(C(=O)CCn1cc(S(N)(=O)=O)cn1)C1CC1 | 3.92 |

| Compound | cytotoxicity at 10 µM [%] |
| --- | --- |
| Cc1ccc(C(=O)NCC2CCN(C)c3ccccc32)c(=O)[nH]1 (stereo not given) | 12.6 |
| CC1CN=C(N2CCN(C(=O)Nc3nc(-c4ccccc4)ns3)CC2)S1 (stereo not given) | 10.6 |
| CN(C)CC(=O)N1CCO[C@@H]2CC(COCc3ccncc3)C[C@H]21 (stereo not given in full) | -108 |
| O=S(=O)(NCC1CCCN(Cc2ccccc2F)C1)C1CC1 (stereo not given) | -8.27 |
| COc1cc2c(cc1C(=O)N1CCCCC1c1ccccn1)CCC2 (stereo not given) | -2.8 |
| Cn1cc(Cl)c(CN(Cc2ccsc2)CC2CCCO2)n1 (stereo not given) | -3.84 |
| O=C(O)[C@@H]1CN(C(=O)CCC(F)(F)F)C[C@H]1c1ccncc1 | 0.108 |
| CN(C)c1nc(NCCc2ccccn2)ncc1F | -4.84 |
| COc1cccc(N2CCN(Cc3nccc(OC)c3OC)CC2=O)c1 | 3.63 |
| Cc1nc(C(=O)N[C@H]2COC[C@@H]2N2CCCCC2)cs1 | 15.5 |
| COc1ccc(C(=O)NCc2ccon2)cc1F | 0.824 |
| CC(C)(C)SCCN1CC(=O)N2CC[C@@H](O)C[C@H]2C1=O | 4.01 |
| CCNC(=O)[C@@H]1C[C@@H](N)CN1C(=O)c1[nH]c2ccccc2c1CC | 0.106 |
| Cc1cccn2cc(C(=O)N3CCCN(CC4CC4)C(C(C)C)C3)nc12 (stereo not given) | 1.46 |
| Cc1cc(CN(C)C(=O)C2CCC(=O)N(CC3CCCCC3)C2)n[nH]1 (stereo not given) | 1.85 |
| Cc1ccnc(NCCNC(=O)c2ccccc2NCC(=O)O)c1 | -12.7 |
| CCNC(=O)[C@@H]1C[C@@H](N)CN1C(=O)Cc1cc(C)ccc1C | 1.87 |
| Cc1cc(C)n(CCNC(=O)c2ncc[nH]2)c(=O)n1 | 2.84 |
| CC(=O)Nc1cccc(C(=O)Nc2cnc3n2CCCC3)c1 | 4.36 |
| COC(=O)c1cccn1C1CCN(C(=O)c2ccc(C)cc2O)CC1 | -6.97 |
| O=C(c1cccn1Cc1cccs1)N1CCC(C(=O)N2CCCC2)CC1 | -1.23 |
| Cc1cc(CN(C)C2CCCN(Cc3noc(C4CC4)n3)C2)on1 (stereo not given) | -1.68 |

| Compound | cytotoxicity at 10 µM [%] |
| --- | --- |
| O=C(NCc1ccccc1Cn1cncn1)C1CCC1 | -4.43 |
| O=C(CCCOc1ccc(F)cc1F)N1CCCC(n2cccn2)C1 (stereo not given) | -4.75 |
| CC(=O)Nc1nc(CN2CCn3c(C)nnc3C2)cs1 | -1.68 |
| CCNC(=O)CNCc1c(C(C)C)nn(C)c1N1CCOCC1 | -6.45 |
| Cc1nc(C2CCCN(C(=O)c3cc4c(s3)CCCC4)C2)no1 (stereo not given) | -7.03 |
| Cc1nn(C)c(Cl)c1C1CCCN1Cc1cccc(C(N)=O)c1 (stereo not given) | -6.22 |
| Cc1cc(NC(=O)c2ccc(-n3ncc(C#N)c3N)cc2)n(C)n1 | -0.0414 |
| Cc1nc(CN(C)C2CCN(CCc3cnn(C)c3)C2)no1 (stereo not given) | 3.63 |
| CC(Cn1cccn1)NC(=O)NCc1cccnc1OC(C)C (stereo not given) | -9.44 |
| CCOc1ncccc1CNC(=O)N1CCC(n2cncn2)CC1 | -1.26 |
| CN(C)c1ncccc1CNS(=O)(=O)c1c(F)cccc1F | -9.91 |
| COC(=O)c1cccn1C1CCN(Cc2cccnc2)CC1 | -25.6 |
| Cc1cn2nc(N3CCCCC3Cn3cccn3)sc2n1 (stereo not given) | -1.14 |
| O=C(c1ccc(NC2CC2)nc1)N1CCC(Nc2cccnn2)CC1 | -12.6 |
| CC(C)c1nc2c(n1C)CCN(CC(=O)Nc1ccncc1)C2 | 0.698 |
| CCN(Cc1ccc(OC)c(F)c1)Cc1nc2c(cnn2C)c(=O)[nH]1 | 2.2 |
| CC(=O)N(Cc1noc(C)n1)C1CCN(Cc2ncc(C(C)C)o2)C1 (stereo not given) | -13.2 |
| Cn1cnnc1C1CCCN(C(=O)c2cc(Cl)cc(Cl)c2)C1 (stereo not given) | -9.91 |
| Cc1cnn(CC2CCCN2C(=O)c2cccc3c2OCO3)c1 (stereo not given) | -5.25 |
| Cc1cc(NC(=O)C(C)N2CCN(c3nccs3)CC2)on1 (stereo not given) | -12.6 |
| Cc1cc(C)n(CC2CN(CC(=O)Nc3nncs3)CCO2)n1 (stereo not given) | -2.97 |
| Cc1cnn(C2CCCN(C(=O)c3ccc(N(C)C)nn3)C2)c1 (stereo not given) | -5.36 |

| Compound | cytotoxicity at 10 µM [%] |
| --- | --- |
| COc1c(CNCc2ccc(CN(C)C)cc2)c(C(C)C)nn1C | -11.2 |
| Cc1cc(CN(C)C(=O)c2cccc(N3CCCC3=O)c2)no1 | 0.376 |
| CN(C)c1ncccc1CNC(=O)N1CCCC1CN1CCCCC1 (stereo not given) | -0.986 |
| Cc1nc(C)n(C2CCCN(C(=O)c3csnn3)C2)n1 (stereo not given) | -5.48 |
| COc1ccc(C(=O)N2CCCC(CNS(C)(=O)=O)C2)cc1F (stereo not given) | -5.45 |
| Cc1cc(NC(=O)C(C)N2CCCN(c3nccs3)CC2)on1 (stereo not given) | 1.79 |
| CC(C)C(=O)N(C)Cc1nc(N2CCCC2)ncc1-c1ccncc1 | 6.54 |
| COc1cccc(CN2CCC3(CC2)CCN(c2ncccn2)C3)c1 | -7.46 |
| CCS(=O)(=O)N1CCOCC2(CCN(c3ccccn3)C2)C1 (stereo not given) | 5.66 |
| c1cc(CN2C[C@@H]3OCCN(CCN4CCCC4)[C@@H]3C2)cs1 | -1.46 |
| CNC(=O)[C@H]1C[C@@H]2CN(C(=O)c3ccc(C)nc3)C[C@@H]2N1C(C)C | -116 |
| Cc1cccc(CN2CCCCC23CCNC3)n1 (stereo not given) | 1.49 |
| CCOCC1CN(Cc2nccs2)Cc2nn(CC3CC3)cc21 (stereo not given) | -1.81 |
| O=C(O)c1cc2c(nc1-c1ccsc1)CCN(C1CCOC1)CC2 (stereo not given) | 15 |
| c1cnc(N2CC3(CCN(Cc4ccncc4)C3)C2)nc1 | -82.8 |
| CCN1C[C@@H]2[C@@H](OC)CCN(C(=O)Cc3ccsc3)[C@@H]2C1 | 0.11 |
| CC1c2ncc(CN3CCN(C)CC3)n2CCN1Cc1ccc(F)cc1 (stereo not given) | 2.49 |
| Cc1ncsc1CN1CC[C@H]2OCC[C@@]2(C(=O)N2CCOCC2)C1 | 6.91 |
| CCc1nnc2n1CCN(C=C1NN=C(c3occc3C)O1)C2 | -10 |
| O=c1cc(CN2CC[C@@H]3CC[C@H](C2)N3)c2cccc3c2n1CCC3 | 9.64 |
| O=C1C[C@@H]2CC[C@H](CN1)N2C(=O)CCc1ccccc1 | -0.0739 |
| O=C1C[C@@H]2CC[C@H](CN1)N2C(=O)Cc1ccsc1 | 1.6 |
